Experimental data as given in ChEMBL document CHEMBL3286138, “Petasin activates AMP-activated protein kinase and modulates glucose metabolism” (J Nat Prod, 2014).
Blank lines part the entries; values can stand above or below the compound they belong to. The source made the active and inactive calls. The calls are words filed in the database; no cut-off is given here.

Experiments:
Mus musculus [1] = experiment: Activation of AMPK in C57BL/6J mouse liver assessed as phosphorylated ACC level at 200 mg/kg, po after 2 hrs by Western blot analysis; assay type: functional, organism-based; design: dose 200 mg/kg
Procedure, shortened: (§1)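 Male C57BL/6J mice (10 weeks), fasted 4 h, given a single oral dose of 200 mg/kg in 0.5% carboxymethyl cellulose with 0.5% polyoxyethylene sorbitan. Dissected under chloral hydrate anesthesia (500 mg/kg ip) 2 h later. Liver, epididymal white adipose and quadriceps were homogenized in RIPA buffer and immunoblotted for p-AMPKα (Thr172) and p-ACC (Ser79). Signals normalized to α-tubulin; mean ± SE, 5 mice; Student's t test against vehicle.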

Mus musculus [2] = experiment: Activation of AMPK in C57BL/6J mouse white adipose tissue at 200 mg/kg, po after 2 hrs by Western blot analysis; assay type: functional, organism-based; design: dose 200 mg/kg; procedure, shortened: as §1
Mus musculus [3] = experiment: Activation of AMPK in C57BL/6J mouse white adipose tissue assessed as phosphorylated ACC level at 200 mg/kg, po after 2 hrs by Western blot analysis; assay type: functional, organism-based; design: dose 200 mg/kg; procedure, shortened: as §1
Mus musculus [4] = experiment: Activation of AMPK in C57BL/6J mouse skeletal muscle at 200 mg/kg, po after 2 hrs by Western blot analysis; assay type: functional, organism-based; design: dose 200 mg/kg; details: Muscle tissue; procedure, shortened: as §1
Mus musculus [5] = experiment: Activation of AMPK in glucose loaded C57BL/6J mouse assessed as decrease of AUC of blood glucose level at 100 to 200 mg/kg, po after 1 hr by oral glucose tolerance test; assay type: functional, organism-based
Procedure, shortened: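 Male C57BL/6J mice, fasted 15 h, dosed orally at 100 or 200 mg/kg. Glucose (1 M solution, 1 g/kg) given orally 60 min later. Tail-vein blood glucose read at 0, 15, 30, 45, 60, 90 and 120 min, and AUC calculated from the curve. Mean ± SE, 5 mice; one-way ANOVA with Dunnett's test against vehicle.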

Mus musculus [6] = experiment: Activation of AMPK in glucose loaded C57BL/6J mouse assessed as decrease of AUC of blood glucose level at 500 mg/kg, po after 1 hr by oral glucose tolerance test; assay type: functional, organism-based; design: dose 500 mg/kg
H4IIE [7] = experiment: Activation of AMPK in rat H4IIE cells assessed as increase of AMP level by spectrophotometric analysis; assay type: cell-based
Procedure, shortened: (§2)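 Serum-starved H4IIE hepatoma cells, differentiated C2C12 myotubes and differentiated 3T3-L1 adipocytes were exposed 1, 2 and 2 h respectively. Cells were lysed in Tris/SDS/glycerol, nuclease-digested, perchloric acid-extracted and neutralized. ATP, ADP and AMP were separated by C18 HPLC in phosphate buffer at pH 6.2, 40 °C, with detection at […]. AMP/ATP and ADP/ATP ratios were calculated from these levels; mean ± SE, n = 3.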

3T3-L1 [8] = experiment: Activation of AMPK in mouse 3T3L1 cells assessed as increase of AMP level by spectrophotometric analysis; assay type: cell-based; procedure, shortened: as §2
C2C12 [9] = experiment: Activation of AMPK in mouse C2C12 cells assessed as increase of AMP level by spectrophotometric analysis; assay type: cell-based; procedure, shortened: as §2
H4IIE [10] = experiment: Activation of AMPK in rat H4IIE cells assessed as increase of ADP level by spectrophotometric analysis; assay type: cell-based; procedure, shortened: as §2
3T3-L1 [11] = experiment: Activation of AMPK in mouse 3T3L1 cells assessed as increase of ADP level by spectrophotometric analysis; assay type: cell-based; procedure, shortened: as §2
C2C12 [12] = experiment: Activation of AMPK in mouse C2C12 cells assessed as increase of ADP level by spectrophotometric analysis; assay type: cell-based; procedure, shortened: as §2
H4IIE [13] = experiment: Activation of AMPK in rat H4IIE cells assessed as decrease of ATP level by spectrophotometric analysis; assay type: cell-based; procedure, shortened: as §2
3T3-L1 [14] = experiment: Activation of AMPK in mouse 3T3L1 cells assessed as decrease of ATP level by spectrophotometric analysis; assay type: cell-based; procedure, shortened: as §2
C2C12 [15] = experiment: Activation of AMPK in mouse C2C12 cells assessed as decrease of ATP level by spectrophotometric analysis; assay type: cell-based; procedure, shortened: as §2
H4IIE [16] = experiment: Activation of AMPK in rat H4IIE cells assessed as increase of AMP/ATP ratio level after 1 hr by spectrophotometric analysis; assay type: cell-based; procedure, shortened: as §2
3T3-L1 [17] = experiment: Activation of AMPK in mouse 3T3L1 cells assessed as increase of AMP/ATP ratio level after 2 hrs by spectrophotometric analysis; assay type: cell-based; procedure, shortened: as §2
C2C12 [18] = experiment: Activation of AMPK in mouse C2C12 cells assessed as increase of AMP/ATP ratio level after 2 hrs by spectrophotometric analysis; assay type: cell-based; procedure, shortened: as §2
H4IIE [19] = experiment: Activation of AMPK in rat H4IIE cells assessed as increase of ADP/ATP ratio level after 1 hr by spectrophotometric analysis; assay type: cell-based; procedure, shortened: as §2
3T3-L1 [20] = experiment: Activation of AMPK in mouse 3T3L1 cells assessed as increase of ADP/ATP ratio level after 2 hrs by spectrophotometric analysis; assay type: cell-based; procedure, shortened: as §2
C2C12 [21] = experiment: Activation of AMPK in mouse C2C12 cells assessed as increase of ADP/ATP ratio level after 2 hrs by spectrophotometric analysis; assay type: cell-based; procedure, shortened: as §2
Rattus norvegicus [22] = species on record: Rattus norvegicus; experiment: Inhibition of rat liver mitochondrial respiratory chain complex 1 assessed as reduction of oxygen consumption at stage 4 at 10 uM in presence of glutamate and ADP
Procedure, shortened: (§3)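 Liver mitochondria from Wistar rats were isolated by differential centrifugation in sucrose/Tris-MOPS/EGTA at pH 7.4, with respiratory control ratio 5−7. O2 uptake was measured with a Clark electrode, State 3/4 induced by 100 μM ADP. Complex I substrate was 5 mM glutamate plus 2.5 mM malate; complex II substrate was 5 mM succinate plus 2 μM rotenone. Dose−response run; mean ± SE, n = 3.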

Rattus norvegicus [23] = species on record: Rattus norvegicus; experiment: Inhibition of rat liver mitochondrial respiratory chain complex 1 assessed as reduction of oxygen consumption at stage 4 in presence of glutamate and malate; procedure, shortened: as §3
Rattus norvegicus [24] = species on record: Rattus norvegicus; experiment: Inhibition of rat liver mitochondrial respiratory chain complex 2 assessed as reduction of oxygen consumption at stage 4 in presence of succinate and rotenone; procedure, shortened: as §3
[25] = biological target: AMP-activated protein kinase, AMPK (Homo sapiens) (UniProt P54646+O43741+P54619+Q9UGJ0+Q9Y478+Q13131+Q9UGI9); experiment: Activation of AMPK in LKB1-deficient human HeLa cells at 10 to 100 uM after 1 hr by Western blot analysis; assay type: cell-based
H4IIE [26] = experiment: Increase of AMPK phosphorylation at Thr172 in rat H4IIE cells at 5 to 10 uM after 1 hr by ELISA; assay type: cell-based
Procedure, shortened: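 Confluent H4IIE cells in 96-well plates were starved overnight in serum-free DMEM (1 g/L glucose), then treated 1 h at 37 °C. Cells were fixed in 4% formaldehyde and endogenous peroxidase quenched with H2O2. Plates were blocked with 10% FBS and probed overnight at 4 °C with anti-p-AMPKα (Thr172), then with HRP secondary and TMB read-out. Mean ± SE, n = 4; Dunnett's test against basal.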

[27] = biological target: 5'-AMP-activated protein kinase catalytic subunit alpha-1 (Rattus norvegicus) (UniProt P54645); experiment: Increase of AMPKalpha phosphorylation at Thr172 in rat H4IIE cells after 1 hr by Western blot analysis; assay type: cell-based
Procedure, shortened: (§4)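 H4IIE cells grown in 1 g/L glucose DMEM, serum-starved overnight, then treated 1 h; 2 mM AICAR served as reference. Lysates (50−100 μg protein) were run on 7.5% SDS-PAGE and immunoblotted for p-AMPKα (Thr172), p-ACC (Ser79), total AMPKα and total ACC.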

[28] = biological target: 5'-AMP-activated protein kinase catalytic subunit alpha-1 (Rattus norvegicus) (UniProt P54645); experiment: Activation of AMPKalpha in rat H4IIE cells assessed as ACC phosphorylation at Ser79 after 1 hr by Western blot analysis; assay type: cell-based; procedure, shortened: as §4
[29] = biological target: 5'-AMP-activated protein kinase catalytic subunit alpha-1 (Rattus norvegicus) (UniProt P54645); experiment: Increase of AMPKalpha phosphorylation at Thr172 in rat H4IIE cells at 0.3 uM after […] by Western blot analysis; assay type: cell-based
[30] = biological target: 5'-AMP-activated protein kinase catalytic subunit alpha-1 (Mus musculus) (UniProt Q5EG47); experiment: Increase of AMPKalpha phosphorylation at Thr172 in mouse 3T3L1 cells at 10 uM after 2 hrs by Western blot analysis; assay type: cell-based; details: 3T3-L1
Procedure, shortened: (§5)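 Cells were starved, then treated 2 h with 2 mM AICAR as reference. C2C12 cells were myotubes differentiated 4 days in 2% horse serum. 3T3-L1 cells were adipocytes differentiated with insulin, dexamethasone and IBMX and used at days 10−14. Lysates were immunoblotted on 7.5% SDS-PAGE for p-AMPKα (Thr172), p-ACC (Ser79), total AMPKα and total ACC.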

[31] = biological target: 5'-AMP-activated protein kinase catalytic subunit alpha-1 (Mus musculus) (UniProt Q5EG47); experiment: Increase of AMPKalpha phosphorylation at Thr172 in mouse C2C12 cells at 5 uM after 2 hrs by Western blot analysis; assay type: cell-based; procedure, shortened: as §5
Mus musculus [32] = experiment: Activation of AMPK in C57BL/6J mouse liver at 200 mg/kg, po after 2 hrs by Western blot analysis; assay type: functional, organism-based; design: dose 200 mg/kg; procedure, shortened: as §1
Mus musculus [33] = experiment: Activation of AMPK in C57BL/6J mouse skeletal muscle assessed as increase of PGC-1alpha transcription at 100 to 200 mg/kg, po after 2 hrs by RT-qPCR analysis; details: Muscle tissue
Mus musculus [34] = experiment: Activation of AMPK in C57BL/6J mouse skeletal muscle assessed as increase of PGC-1alpha transcription at 500 mg/kg, sc after 2 hrs by RT-qPCR analysis; details: Muscle tissue

Chain of 5'-AMP-activated protein kinase catalytic subunit alpha-1 (Rattus norvegicus) (P54645 whole entry): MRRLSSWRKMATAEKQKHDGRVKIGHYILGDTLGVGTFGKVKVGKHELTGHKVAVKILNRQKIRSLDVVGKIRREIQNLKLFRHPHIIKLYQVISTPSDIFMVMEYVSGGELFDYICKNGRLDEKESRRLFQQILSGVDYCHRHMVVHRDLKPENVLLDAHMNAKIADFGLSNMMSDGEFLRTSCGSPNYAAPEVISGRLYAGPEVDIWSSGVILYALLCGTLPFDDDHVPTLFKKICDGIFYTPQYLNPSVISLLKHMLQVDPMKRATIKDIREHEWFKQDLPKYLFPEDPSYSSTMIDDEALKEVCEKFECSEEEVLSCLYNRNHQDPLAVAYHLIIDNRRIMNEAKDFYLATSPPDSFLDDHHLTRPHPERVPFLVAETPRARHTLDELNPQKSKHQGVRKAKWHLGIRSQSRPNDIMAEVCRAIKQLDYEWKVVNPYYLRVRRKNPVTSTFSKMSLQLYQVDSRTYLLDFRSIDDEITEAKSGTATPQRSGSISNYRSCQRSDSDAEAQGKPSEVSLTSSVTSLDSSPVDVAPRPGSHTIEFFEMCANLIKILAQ
Chain of 5'-AMP-activated protein kinase catalytic subunit alpha-1 (Mus musculus) (Q5EG47 whole entry): as the sequence (P54645 whole entry) above, with T269A, E518D counted along it

inhibition (Rattus norvegicus [24]): inactive
Activity [25]: Active
Activity [27]: Dose-dependent effect
Activity [28]: Dose-dependent effect
Activity [29]: Active
Activity [30]: Active
Activity [31]: Active
SMILES: C=C(C)[C@@H]1C[C@@]2(C)C(=CC1=O)CC[C@@H](OC(=O)/C(C)=C\C)[C@@H]2C
Activity (Mus musculus [1]): Active
Activity (Mus musculus [2]): Active
Activity (Mus musculus [3]): Active
Activity (Mus musculus [4]): Active
Activity (Mus musculus [5]): Active
Activity (Mus musculus [6]): Active
Activity (H4IIE [7]): Dose-dependent effect
Activity (3T3-L1 [8]): Dose-dependent effect
Activity (C2C12 [9]): Dose-dependent effect
Activity (H4IIE [10]): Dose-dependent effect
Activity (3T3-L1 [11]): Dose-dependent effect
Activity (C2C12 [12]): Dose-dependent effect
Activity (H4IIE [13]): Dose-dependent effect
Activity (3T3-L1 [14]): Dose-dependent effect
Activity (C2C12 [15]): Dose-dependent effect
Activity (H4IIE [16]): Dose-dependent effect
Activity (3T3-L1 [17]): Dose-dependent effect
Activity (C2C12 [18]): Dose-dependent effect
Activity (H4IIE [19]): Dose-dependent effect
Activity (3T3-L1 [20]): Dose-dependent effect
Activity (C2C12 [21]): Dose-dependent effect
inhibition (Rattus norvegicus [22]): Active
inhibition (Rattus norvegicus [23]): Dose-dependent effect
Activity (H4IIE [26]): Active
Activity (Mus musculus [32]): Active
Activity (Mus musculus [33]): Active

SMILES: C/C=C(/C)C(=O)O[C@@H]1CCC2=CC(=O)C(=C(C)C)C[C@]2(C)[C@H]1C
Activity (H4IIE [26]): Active

SMILES: NC(=O)c1ncn([C@@H]2O[C@H](CO)[C@@H](O)[C@H]2O)c1N
Activity (Mus musculus [34]): Active
